Published values pooled from the literature.
Compare with care: the assays were run in different laboratories.
APC: Adenomatous polyposis coli protein (APC, Homo sapiens, UniProt P25054)
AMY1A: Alpha-amylase 1A (AMY1A, Homo sapiens, UniProt P0DUB6)
EGFR C797S/L858R/T790M: Epidermal growth factor receptor (EGFR, Homo sapiens, UniProt P00533, C797S/L858R/T790M)
EGFR: Epidermal growth factor receptor (EGFR, Homo sapiens, UniProt P00533)
Ephx2: Bifunctional epoxide hydrolase 2 (Ephx2, Mus musculus, UniProt P34914)

CC(C)C[C@H](NC(=O)[C@H](Cc1ccc2ccccc2c1)NC(=O)[C@H](CCC(=O)O)NC(=O)c1cccc(F)c1)C(=O)NC1CC1c1ccccc1 (stereo partly drawn) — IC50 (APC; ligand displacement, FP): 29500 nM
COc1ccc2nc3cc(Cl)ccc3c(Nc3cc(CN4CCCC4)c(O)c(CN4CCCC4)c3)c2n1 — IC50 (Palmitoyl-protein thioesterase 1 (Homo sapiens, UniProt P50897); enzyme activity, inhibitor): > 125000 nM
Oc1ccc(/C=C/c2cc(O)cc(O)c2)cc1 — IC50 (AMY1A; enzyme activity, inhibitor): > 100000 nM
Cc1ncc(CN2CCc3ccccc3C2)c2cc(C(=O)c3ccc4c(c3)OCCO4)oc12 — IC50 (EGFR C797S/L858R/T790M; enzyme activity, inhibitor, ADP detection): 42.7 nM
Oc1ccc([C@@H]2c3c(O)cc(O)cc3[C@@H]3c4c(cc(O)c5c4[C@@H]2[C@H](c2ccc(O)cc2)[C@H]5c2cc(O)cc4c2[C@@H](c2cc(O)cc(O)c2)[C@H](c2ccc(O)cc2)O4)O[C@H]3c2ccc(O)cc2)cc1 — IC50 (AMY1A; enzyme activity, inhibitor): 5300 nM
Cc1ccc2c(-c3cc4c(CN5CCN(Cc6ccccn6)CC5)cnc(C)c4o3)cc(=O)oc2c1 — IC50 (EGFR; enzyme activity, inhibitor, ADP detection): 8.38 nM
O=C(Nc1ccc(-c2ccc3ncccc3c2)cc1)C1CCN(S(=O)(=O)c2ccccc2Cl)CC1 — IC50 (Ephx2; enzyme activity, inhibitor, fluorescence): 87.7 nM
CC(C)C[C@H](NC(=O)[C@H](Cc1ccc2ccccc2c1)NC(=O)[C@H](CCC(=O)O)NC(=O)c1ccnc(Cl)n1)C(=O)NC1CC1c1ccccc1 (stereo partly drawn) — IC50 (APC; ligand displacement, FP): 4270 nM
Cc1ncc(CN2CCN(Cc3ccccn3)CC2)c2cc(C(=O)c3ccc4c(c3)OCCO4)oc12 — IC50 (EGFR C797S/L858R/T790M; enzyme activity, inhibitor, ADP detection): 29 nM
CC(C)C[C@H](NC(=O)[C@H](Cc1ccc2ccccc2c1)NC(=O)[C@H](CCC(=O)O)NC(=O)C1N=CN=N1)C(=O)NC1CC1c1ccccc1 (stereo partly drawn) — IC50 (APC; ligand displacement, FP): 81300 nM
O=C(Nc1ccc(-c2cccc3cccnc23)cc1)C1CCN(S(=O)(=O)c2ccccc2Cl)CC1 — IC50 (Ephx2; enzyme activity, inhibitor, fluorescence): 95.9 nM
CC(C)C[C@H](NC(=O)[C@H](Cc1ccc2ccccc2c1)NC(=O)[C@H](CCC(=O)O)NC(=O)c1ccncc1)C(=O)NC1CC1c1ccccc1 (stereo partly drawn) — IC50 (APC; ligand displacement, FP): 72400 nM
Cc1c(Cc2ccccc2)c(=O)oc2c(C)c(OCC(=O)NN=Cc3ccco3)ccc12 — IC50 (EGFR; enzyme activity, inhibitor, ATP luminescence): 559 nM
CC(C)C[C@H](NC(=O)[C@H](Cc1ccc2ccccc2c1)NC(=O)[C@H](CCC(=O)O)NC(=O)C1CCCCC1)C(=O)NC1CC1c1ccccc1 (stereo partly drawn) — IC50 (APC; ligand displacement, FP): 21900 nM
O=C(Nc1ccc(-c2ccc3ccccc3n2)cc1)C1CCN(S(=O)(=O)c2ccccc2Cl)CC1 — IC50 (Ephx2; enzyme activity, inhibitor, fluorescence): 182 nM
